# Laboratory results taken from ChEMBL document CHEMBL5724801, “EUbOPEN Chemogenomics Library - Multiplex” (2024).
# Where “and” joins values, the source holds several entries; their conditions need not be identical. Identical values can stand only once.
# Tested on: U2OS
# Experiment: Multiplex assay against U2OS
# Assay type: toxicity, cell-based
# Conditions: human
# Summary of the method: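 Hoechst33342, BioTracker Green Microtubule Cytoskeleton Dye, MitoTracker Red and Annexin V Alexa Fluor 680 were added to live cells at seeding, and imaging on a CQ1 microscope at 37°C and 5% CO2 followed compound addition. Gating by CellPathfinder machine learning separated cells into Hoechst high-intensity objects or normal cells, then normal cells into healthy, pyknosed or fragmented nuclei, then pyknosed cells into mitotic or apoptotic. Per cents of healthy-nucleus cells are reported for the tubulin, mitochondrial-mass and membrane-permeability phenotypes.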
# [1] = 12 h, 1 µM, compound concentration 1 uM
# [2] = 12 h, 10 µM, compound concentration 10 uM
# [3] = 24 h, 1 µM, compound concentration 1 uM
# [4] = 24 h, 10 µM, compound concentration 10 uM
# [5] = 48 h, 1 µM, compound concentration 1 uM
# [6] = 48 h, 10 µM, compound concentration 10 uM
compound,measurement,setting,value
N[C@](CC1c2ccccc2Oc2ccccc21)(C(=O)O)[C@H]1C[C@@H]1C(=O)O,Population Apoptotic (%),[1],80% and 72%
same,Population Fragmented Nuclei (%),[1],22% and 10%
same,Population Healthy Nuclei (%),[1],67% and 79%
same,Population Hoechst High Intensity Objects (%),[1],1%
same,Population Membrane Permeable-Phenotype (%),[1],6% and 1%
same,Population Mitochondria Different-Phenotype (%),[1],2% and 8%
same,Population Mitotic Cells (%),[1],20% and 27%
same,Population Normal (%),[1],98%
same,Population Pyknosed Nuclei (%),[1],9%
same,Population Tubulin-Different-Phenotype (%),[1],4% and 3%
same,Total Cell Count,[1],218 and 114
same,Population Apoptotic (%),[2],84% and 83%
same,Population Fragmented Nuclei (%),[2],18% and 19%
same,Population Healthy Nuclei (%),[2],72% and 76%
same,Population Hoechst High Intensity Objects (%),[2],3% and 0%
same,Population Membrane Permeable-Phenotype (%),[2],5% and 7%
same,Population Mitochondria Different-Phenotype (%),[2],3% and 0%
same,Population Mitotic Cells (%),[2],16%
same,Population Normal (%),[2],96% and 100%
same,Population Pyknosed Nuclei (%),[2],8% and 4%
same,Population Tubulin-Different-Phenotype (%),[2],2%
same,Total Cell Count,[2],295 and 141
same,Population Apoptotic (%),[3],78% and 63%
same,Population Fragmented Nuclei (%),[3],20% and 14%
same,Population Healthy Nuclei (%),[3],70% and 77%
same,Population Hoechst High Intensity Objects (%),[3],1% and 0%
same,Population Membrane Permeable-Phenotype (%),[3],1% and 4%
same,Population Mitochondria Different-Phenotype (%),[3],1% and 5%
same,Population Mitotic Cells (%),[3],21% and 36%
same,Population Normal (%),[3],98% and 99%
same,Population Pyknosed Nuclei (%),[3],8%
same,Population Tubulin-Different-Phenotype (%),[3],1% and 2%
same,Total Cell Count,[3],272 and 137
same,Population Apoptotic (%),[4],80% and 81%
same,Population Fragmented Nuclei (%),[4],13% and 15%
same,Population Healthy Nuclei (%),[4],79% and 77%
same,Population Hoechst High Intensity Objects (%),[4],3% and 0%
same,Population Membrane Permeable-Phenotype (%),[4],3% and 8%
same,Population Mitochondria Different-Phenotype (%),[4],3% and 1%
same,Population Mitotic Cells (%),[4],20% and 18%
same,Population Normal (%),[4],96% and 99%
same,Population Pyknosed Nuclei (%),[4],7% and 6%
same,Population Tubulin-Different-Phenotype (%),[4],1% and 3%
same,Total Cell Count,[4],365 and 164
same,Population Apoptotic (%),[5],89% and 85%
same,Population Fragmented Nuclei (%),[5],14% and 16%
same,Population Healthy Nuclei (%),[5],75% and 72%
same,Population Hoechst High Intensity Objects (%),[5],2% and 1%
same,Population Membrane Permeable-Phenotype (%),[5],3% and 5%
same,Population Mitochondria Different-Phenotype (%),[5],1% and 3%
same,Population Mitotic Cells (%),[5],10% and 15%
same,Population Normal (%),[5],97% and 98%
same,Population Pyknosed Nuclei (%),[5],9% and 10%
same,Population Tubulin-Different-Phenotype (%),[5],1% and 4%
same,Total Cell Count,[5],403 and 190
same,Population Apoptotic (%),[6],90% and 81%
same,Population Fragmented Nuclei (%),[6],15% and 12%
same,Population Healthy Nuclei (%),[6],77% and 78%
same,Population Hoechst High Intensity Objects (%),[6],1% and 0%
same,Population Membrane Permeable-Phenotype (%),[6],4% and 7%
same,Population Mitochondria Different-Phenotype (%),[6],3% and 1%
same,Population Mitotic Cells (%),[6],10% and 18%
same,Population Normal (%),[6],98% and 100%
same,Population Pyknosed Nuclei (%),[6],7% and 9%
same,Population Tubulin-Different-Phenotype (%),[6],2% and 3%
same,Total Cell Count,[6],554 and 238
CC/C(=C(\c1ccc(O)cc1)c1ccc(OCCN(C)C)cc1)c1ccccc1 [AFIMOXIFENE],Population Fragmented Nuclei (%),[1],0.84% and 5.44%
same,Population Healthy Nuclei (%),[1],90.45% and 83.67%
same,Population Hoechst High Intensity Objects (%),[1],0%
same,Population Membrane Permeable-Phenotype (%),[1],4.07%
same,Population Mitochondria Different-Phenotype (%),[1],0.62% and 4.88%
same,Population Mitotic Cells (%),[1],51.61% and 87.5%
same,Population Normal (%),[1],100%
same,Population Pyknosed Nuclei (%),[1],8.71% and 10.88%
same,Population Tubulin-Different-Phenotype (%),[1],2.48% and 1.63%
same,Total Cell Count,[1],356 and 147
same,Population Apoptotic (%),[2],35.09% and 27.27%
same,Population Fragmented Nuclei (%),[2],2.04% and 0.59%
same,Population Healthy Nuclei (%),[2],78.57% and 73.37%
same,Population Hoechst High Intensity Objects (%),[2],0%
same,Population Membrane Permeable-Phenotype (%),[2],0.43% and 5.65%
same,Population Mitotic Cells (%),[2],64.91% and 72.73%
same,Population Normal (%),[2],100%
same,Population Pyknosed Nuclei (%),[2],19.39% and 26.04%
same,Population Tubulin-Different-Phenotype (%),[2],5.63% and 4.84%
same,Total Cell Count,[2],294 and 169
same,Population Apoptotic (%),[3],53.06% and 20%
same,Population Fragmented Nuclei (%),[3],1.85% and 5.11%
same,Population Healthy Nuclei (%),[3],88.09% and 83.52%
same,Population Hoechst High Intensity Objects (%),[3],0%
same,Population Membrane Permeable-Phenotype (%),[3],0.93% and 2.04%
same,Population Mitochondria Different-Phenotype (%),[3],0.7% and 6.12%
same,Population Mitotic Cells (%),[3],46.94% and 80%
same,Population Normal (%),[3],100%
same,Population Pyknosed Nuclei (%),[3],10.06% and 11.36%
same,Population Tubulin-Different-Phenotype (%),[3],2.04%
same,Total Cell Count,[3],487 and 176
same,Population Apoptotic (%),[4],33.75% and 23.46%
same,Population Fragmented Nuclei (%),[4],2.3%
same,Population Healthy Nuclei (%),[4],77.24% and 56.72%
same,Population Hoechst High Intensity Objects (%),[4],0%
same,Population Membrane Permeable-Phenotype (%),[4],0.99% and 3.51%
same,Population Mitotic Cells (%),[4],66.25% and 76.54%
same,Population Normal (%),[4],100%
same,Population Pyknosed Nuclei (%),[4],20.46% and 40.3%
same,Population Tubulin-Different-Phenotype (%),[4],7.95% and 3.51%
same,Total Cell Count,[4],391 and 201
same,Population Apoptotic (%),[5],41.05% and 54.05%
same,Population Fragmented Nuclei (%),[5],1.6% and 5.32%
same,Population Healthy Nuclei (%),[5],87.51% and 81.56%
same,Population Hoechst High Intensity Objects (%),[5],0%
same,Population Membrane Permeable-Phenotype (%),[5],1.18% and 2.61%
same,Population Mitochondria Different-Phenotype (%),[5],0.26% and 4.78%
same,Population Mitotic Cells (%),[5],58.95% and 45.95%
same,Population Normal (%),[5],100%
same,Population Pyknosed Nuclei (%),[5],10.88% and 13.12%
same,Population Tubulin-Different-Phenotype (%),[5],0.79% and 1.74%
same,Population Apoptotic (%),[6],43.75% and 40.78%
same,Population Fragmented Nuclei (%),[6],4.78% and 5.95%
same,Population Healthy Nuclei (%),[6],74.84% and 55.76%
same,Population Hoechst High Intensity Objects (%),[6],0%
same,Population Membrane Permeable-Phenotype (%),[6],2%
same,Population Mitotic Cells (%),[6],56.25% and 59.22%
same,Population Normal (%),[6],100%
same,Population Pyknosed Nuclei (%),[6],20.38% and 38.29%
same,Population Tubulin-Different-Phenotype (%),[6],7.66% and 8.67%
same,Total Cell Count,[6],628 and 269
O=C1NCc2ccc3c(-c4cccc(Cl)c4)c[nH]c3c21,Population Apoptotic (%),[1],16.88% and 44.83%
same,Population Fragmented Nuclei (%),[1],2.23% and 1.96%
same,Population Healthy Nuclei (%),[1],76.32% and 79.08%
same,Population Hoechst High Intensity Objects (%),[1],0%
same,Population Membrane Permeable-Phenotype (%),[1],1.46% and 3.31%
same,Population Mitochondria Different-Phenotype (%),[1],0% and 8.26%
same,Population Mitotic Cells (%),[1],83.12% and 55.17%
same,Population Normal (%),[1],100%
same,Population Pyknosed Nuclei (%),[1],21.45% and 18.95%
same,Population Tubulin-Different-Phenotype (%),[1],1.46% and 2.48%
same,Total Cell Count,[1],359 and 153
same,Population Apoptotic (%),[2],31.03% and 23.81%
same,Population Fragmented Nuclei (%),[2],0.99% and 2.27%
same,Population Healthy Nuclei (%),[2],79.87% and 81.82%
same,Population Hoechst High Intensity Objects (%),[2],0%
same,Population Membrane Permeable-Phenotype (%),[2],2.89% and 3.7%
same,Population Mitochondria Different-Phenotype (%),[2],0% and 15.74%
same,Population Mitotic Cells (%),[2],68.97% and 76.19%
same,Population Normal (%),[2],100%
same,Population Pyknosed Nuclei (%),[2],19.14% and 15.91%
same,Population Tubulin-Different-Phenotype (%),[2],2.07% and 0.93%
same,Total Cell Count,[2],303 and 132
same,Population Apoptotic (%),[3],34.38% and 19.64%
same,Population Fragmented Nuclei (%),[3],3.92% and 1.72%
same,Population Healthy Nuclei (%),[3],66.59% and 66.09%
same,Population Hoechst High Intensity Objects (%),[3],0% and 0.57%
same,Population Membrane Permeable-Phenotype (%),[3],0.69% and 3.48%
same,Population Mitochondria Different-Phenotype (%),[3],0% and 8.7%
same,Population Mitotic Cells (%),[3],65.62% and 80.36%
same,Population Normal (%),[3],100% and 99.43%
same,Population Pyknosed Nuclei (%),[3],29.49% and 32.18%
same,Population Tubulin-Different-Phenotype (%),[3],1.73% and 2.61%
same,Total Cell Count,[3],434 and 175
same,Population Apoptotic (%),[4],50% and 28.3%
same,Population Fragmented Nuclei (%),[4],4.05% and 5.47%
same,Population Healthy Nuclei (%),[4],49.22% and 53.12%
same,Population Hoechst High Intensity Objects (%),[4],0.62% and 0%
same,Population Membrane Permeable-Phenotype (%),[4],0.63% and 8.82%
same,Population Mitochondria Different-Phenotype (%),[4],0% and 8.82%
same,Population Mitotic Cells (%),[4],50% and 71.7%
same,Population Normal (%),[4],99.38% and 100%
same,Population Pyknosed Nuclei (%),[4],46.73% and 41.41%
same,Population Tubulin-Different-Phenotype (%),[4],1.27% and 1.47%
same,Total Cell Count,[4],323 and 128
same,Population Apoptotic (%),[5],63.69% and 70.59%
same,Population Fragmented Nuclei (%),[5],9.74% and 8.94%
same,Population Healthy Nuclei (%),[5],47.18% and 43.58%
same,Population Hoechst High Intensity Objects (%),[5],0%
same,Population Membrane Permeable-Phenotype (%),[5],1.63% and 6.41%
same,Population Mitotic Cells (%),[5],36.31% and 29.41%
same,Population Normal (%),[5],100%
same,Population Pyknosed Nuclei (%),[5],43.08% and 47.49%
same,Population Tubulin-Different-Phenotype (%),[5],6.52% and 2.56%
same,Total Cell Count,[5],390 and 179
same,Population Apoptotic (%),[6],70.56% and 84.62%
same,Population Fragmented Nuclei (%),[6],6.99% and 3.12%
same,Population Healthy Nuclei (%),[6],38.3% and 46.09%
same,Population Hoechst High Intensity Objects (%),[6],0%
same,Population Membrane Permeable-Phenotype (%),[6],2.38% and 6.78%
same,Population Mitotic Cells (%),[6],29.44% and 15.38%
same,Population Normal (%),[6],100%
same,Population Pyknosed Nuclei (%),[6],54.71% and 50.78%
same,Population Tubulin-Different-Phenotype (%),[6],10.32% and 5.08%
same,Total Cell Count,[6],329 and 128
